Reference: ChEMBL document CHEMBL4350976, “Sequence modification of heptapeptide selected by phage display as homing device for HT-29 colon cancer cells to improve the anti-tumour activity of drug delivery systems” (Eur J Med Chem, 2019)
Where a SMILES comes first, the peptide text is derived from it. The star is where a group is joined. X1 = COc1cccc2c1C(=O)c1c(O)c3c(c(O)c1C2=O)C[C@@](O)(/C(C)=N/OCC(=O)*)C[C@@H]3O[C@H]1C[C@H](N)[C@H](O)[C@H](C)O1

What was measured:
4T1 = assay: Cytostatic activity against mouse 4T1 cells preincubated for 24 hrs under serum free condition followed by compound washout and further incubation for 48 hrs in presence of serum by MTT assay; type: functional, cell-based
How it was run: (§1)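 Cells were grown at 37 °C in 5% CO2 in medium with 10% heat-inactivated FBS (20% for OVCAR-3) plus penicillin/streptomycin. The medium was RPMI-1640 for most lines, DMEM for U-87 MG and MRC-5, and IMDM for PE/CA-PJ lines. Seeding was 3×10^3–10×10^3 cells per well. Cells had 24 h compound exposure, a wash, and 48 h further culture. Read-out was MTT, normalized to untreated cells and fitted by nonlinear regression for IC50.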

MCF7 [1] = assay: Potency index, ratio of compound IC50 to Daunomycin IC50 for human MCF7 cells preincubated for 24 hrs under serum free condition followed by compound washout and further incubation for 48 hrs in presence of serum by MTT assay; type: functional
PANC-1 [2] = assay: Potency index, ratio of compound IC50 to Daunomycin IC50 for human PANC1 cells preincubated for 24 hrs under serum free condition followed by compound washout and further incubation for 48 hrs in presence of serum by MTT assay; type: functional
PC-3 [3] = assay: Potency index, ratio of compound IC50 to Daunomycin IC50 for human PC3 cells preincubated for 24 hrs under serum free condition followed by compound washout and further incubation for 48 hrs in presence of serum by MTT assay; type: functional
[4] = Potency index, ratio of compound IC50 to Daunomycin IC50 for human PECAPJ41 cells preincubated for 24 hrs under serum free condition followed by compound washout and further incubation for 48 hrs in presence of serum by MTT assay; type: functional
U-87 MG = assay: Potency index, ratio of compound IC50 to Daunomycin IC50 for human U87 cells preincubated for 24 hrs under serum free condition followed by compound washout and further incubation for 48 hrs in presence of serum by MTT assay; type: functional, U-87MG ATCC
[5] = Drug uptake in human HT-29 cells cytoplasm at 50 uM after 90 mins by fluorescence based confocal microscopic analysis; type: ADME, subcellular; settings: ht-29, 1.5 h
How it was run: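 HT-29 cells were incubated with 50 µM compound in RPMI for 90 min. Imaging was by confocal microscopy, with Dau detected at 550–600 nm emission.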

HT-29 [6] = assay: Potency index, ratio of compound IC50 to Daunomycin IC50 for human HT-29 cells preincubated for 24 hrs under serum free condition followed by compound washout and further incubation for 48 hrs in presence of serum by MTT assay; type: functional
CT26.WT = assay: Potency index, ratio of compound IC50 to Daunomycin IC50 for mouse CT26.WT cells preincubated for 24 hrs under serum free condition followed by compound washout and further incubation for 48 hrs in presence of serum by MTT assay; type: functional
NCI-H1650 [7] = assay: Potency index, ratio of compound IC50 to Daunomycin IC50 for human NCI-H1650 cells preincubated for 24 hrs under serum free condition followed by compound washout and further incubation for 48 hrs in presence of serum by MTT assay; type: functional
NCI-H1975 = assay: Cytostatic activity against human NCI-H1975 cells preincubated for 24 hrs under serum free condition followed by compound washout and further incubation for 48 hrs in presence of serum by MTT assay; type: functional, cell-based; how it was run: as §1
HCT-116 [8] = assay: Potency index, ratio of compound IC50 to Daunomycin IC50 for human HCT116 cells preincubated for 24 hrs under serum free condition followed by compound washout and further incubation for 48 hrs in presence of serum by MTT assay; type: functional
MCF7 [9] = assay: Cytostatic activity against human MCF7 cells preincubated for 24 hrs under serum free condition followed by compound washout and further incubation for 48 hrs in presence of serum by MTT assay; type: functional, cell-based; how it was run: as §1
OVCAR-3 = assay: Potency index, ratio of compound IC50 to Daunomycin IC50 for human OVCAR3 cells preincubated for 24 hrs under serum free condition followed by compound washout and further incubation for 48 hrs in presence of serum by MTT assay; type: functional
A2058 [10] = assay: Cytostatic activity against human A2058 cells preincubated for 24 hrs under serum free condition followed by compound washout and further incubation for 48 hrs in presence of serum by MTT assay; type: functional, cell-based; how it was run: as §1
NCI-H1650 [11] = assay: Cytostatic activity against human NCI-H1650 cells preincubated for 24 hrs under serum free condition followed by compound washout and further incubation for 48 hrs in presence of serum by MTT assay; type: functional, cell-based; how it was run: as §1
B16 [12] = assay: Cytostatic activity against mouse B16 cells preincubated for 24 hrs under serum free condition followed by compound washout and further incubation for 48 hrs in presence of serum by MTT assay; type: functional, cell-based; how it was run: as §1
PANC-1 [13] = assay: Cytostatic activity against human PANC1 cells preincubated for 24 hrs under serum free condition followed by compound washout and further incubation for 48 hrs in presence of serum by MTT assay; type: functional, cell-based; how it was run: as §1
HT-29 [14] = assay: Cytotoxicity against human HT-29 cells assessed as reduction in cell viability by measuring decrease in fluorescence intensity at 100 uM incubated for 3 hrs by flow cytometry; type: cell-based; settings: ht-29, 3 h
[15] = Drug metabolism in rat liver lysosomes homogenate assessed as increase in Dau = Aoa-Leu-OH metabolite formation at 0.05 ug/ul after 1 hr by LC-MS analysis; type: ADME, subcellular, Lysosome; settings: tissue homogenate
How it was run: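 Conjugates and rat liver lysosomal homogenate were each used at 0.05 µg/µL. Samples were taken at 0, 1, 3, 6 and 24 h. Metabolites were identified by LC-MS on a C18 column with a formic acid/acetonitrile gradient.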

HCT-116 [16] = assay: Cytostatic activity against human HCT116 cells preincubated for 24 hrs under serum free condition followed by compound washout and further incubation for 48 hrs in presence of serum by MTT assay; type: functional, cell-based; how it was run: as §1
A2058 [17] = assay: Potency index, ratio of compound IC50 to Daunomycin IC50 for human A2058 cells preincubated for 24 hrs under serum free condition followed by compound washout and further incubation for 48 hrs in presence of serum by MTT assay; type: functional
[18] = Retention time of the compound using 0.1% TFA in water and 0.1% TFA in acetonitrile-water (80:20 v/v) as eluents by RP-HPLC analysis; type: physicochemical
How it was run: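 Analytical RP-HPLC. Eluent A was 0.1% TFA in water and eluent B was 0.1% TFA in acetonitrile-water (80:20, v/v). Gradient: 0% B held to 5 min, then to 90% B at 50 min. Flow 1 mL/min, detection at 220 nm. The column was a Phenomenex Aeris Peptide XB-C18 (250×4.6 mm, 3.6 μm) or a Nucleosil C18 (5 μm, 100 Å, 250×4.6 mm), depending on the conjugate series.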

B16 [19] = assay: Potency index, ratio of compound IC50 to Daunomycin IC50 for mouse B16 cells preincubated for 24 hrs under serum free condition followed by compound washout and further incubation for 48 hrs in presence of serum by MTT assay; type: functional
[20] = Potency index, ratio of compound IC50 to Daunomycin IC50 for human WM983B cells preincubated for 24 hrs under serum free condition followed by compound washout and further incubation for 48 hrs in presence of serum by MTT assay; type: functional
PC-3 [21] = assay: Cytostatic activity against human PC3 cells preincubated for 24 hrs under serum free condition followed by compound washout and further incubation for 48 hrs in presence of serum by MTT assay; type: functional, cell-based; how it was run: as §1

With COc1cccc2c1C(=O)c1c(O)c3c(c(O)c1C2=O)C[C@@](O)(/C(C)=N/OCC(=O)N[C@@H](CC(C)C)C(=O)N[C@@H](CCCNC(=N)N)C(=O)N[C@@H](CCCNC(=N)N)C(=O)N[C@@H](Cc1ccc(O)cc1)C(=O)N[C@H](C(=O)N[C@@H](Cc1cnc[nH]1)C(=O)N[C@@H](CC(C)C)C(=O)N[C@@H](Cc1ccccc1)C(=O)N[C@@H](Cc1ccc(O)cc1)C(=O)N[C@@H](C)C(=O)N[C@H](C(N)=O)[C@@H](C)O)C(C)C)C[C@@H]3O[C@H]1C[C@H](N)[C@H](O)[C@H](C)O1 (X1-LRRYVHLFYAT-NH2) the IC50 (4T1) was 11.6 µM, the “Ratio IC50” value (MCF7 [1]) was 38.8 and the “Ratio IC50” value (PANC-1 [2]) was 57.7. The “Ratio IC50” value (PC-3 [3]) was 226.7, the “Ratio IC50” value [4] was 165.7 and the “Ratio IC50” value (U-87 MG) was 236.9. For the same molecule, the Drug uptake [5] was “Active”, the “Ratio IC50” value (HT-29 [6]) was 57.1 and the “Ratio IC50” value (CT26.WT) was 66. For the same molecule, the “Ratio IC50” value (NCI-H1650 [7]) was 60.1, the IC50 (NCI-H1975) was 3.7 µM and the “Ratio IC50” value (HCT-116 [8]) was 57. The IC50 (MCF7 [9]) was 11.1 µM, the “Ratio IC50” value (OVCAR-3) was 24 and the IC50 (A2058 [10]) was 3.5 µM. It also gave an IC50 (NCI-H1650 [11]) of 2.9 µM, an IC50 (B16 [12]) of 3 µM and an IC50 (PANC-1 [13]) of 26.9 µM. The Activity (HT-29 [14]) was “Toxic”, the Drug metabolism [15] was “Metabolite_Detected” and the IC50 (HCT-116 [16]) was 7.2 µM. For the same molecule, the “Ratio IC50” value (A2058 [17]) was 104.5, the Retention time [18] was 31.2 to 33.2 min and the “Ratio IC50” value (B16 [19]) was 335.4. For the same molecule, the “Ratio IC50” value [20] was 114.6 and the IC50 (PC-3 [21]) was 5.9 µM.
